Molecules are shown by their SMILES. Calls of active or inactive are those of the source. No cut-off for these calls is given here.

In general, inhibition refers to the share of the control response that was lost under treatment. Low readings indicate little suppression, high ones strong suppression. The term IC50 denotes the concentration at which inhibition is half-maximal. The low end stands for greater potency in that assay, the high end for weaker potency in that assay.

For data set [1], the system named is BV-2. Kind of data set: Inhibition of NO production in LPS-activated mouse BV2 cells at 10 uM after 24 hrs by Griess method relative to control. The data set is classed as functional. Particulars: for inhibition at 10 µM: BV-2, 24 h. The essentials: (§1)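 Murine BV-2 microglia stimulated with LPS 100 ng/mL with or without sample for 24 h; nitrite in culture medium measured by Griess reaction. Percent inhibition relative to LPS control at 10 μM, n = 3; IC50 also derived.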
In general terms: Griess reagent forms a coloured azo dye with nitrite.

A short description of data set [2]: Cytotoxicity against mouse BV2 cells assessed as cell viability at 10 uM by MTT assay. The data set is classed as cell-based. Particulars: bv-2, 10 µM. The gist of the method: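 BV-2 microglia viability determined by MTT assay alongside the LPS (100 ng/mL) nitrite experiment.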
In general terms: Tetrazolium dyes change colour on reduction, which living cells bring about.

The test system of data set [3] is BV-2. Kind of data set: Inhibition of iNOS expression in LPS-activated mouse BV2 cells at 1-10 uM after 6 hrs by Western blot. The data set is classed as functional, cell-based. The essentials: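 BV-2 cells treated 6 h with compound (1–10 μM) during LPS (100 ng/mL) activation; protein assessed by blotting with anti-tubulin as loading control; representative of three independent experiments.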

Data set [4] deals with BV-2. Kind of data set: Inhibition of NO production in LPS-activated mouse BV2 cells after 24 hrs by Griess method. The data set is classed as functional, cell-based. The conditions noted are these: BV-2, 24 h. The gist of the method: as §1

As to `COc1ccc(-c2c[nH]c3cc(OC)ccc3c2=O)cc1`, the result in the data set on BV-2 [1] was inactive. Besides, the Activity entry in data set [2] is recorded as “Toxic”.

`CCn1cc(-c2ccc(O)cc2)c(=O)c2c(O)cc(O)cc21` [AZAISOFLAVONE]: the Activity result in the data set with BV-2 [3] is “Dose-dependent effect”. The inhibition at 10 µM with BV-2 [1] was determined as 58.1%. This molecule came in with an IC50 with BV-2 [4] of 7.83 µM.

Molecule `CCn1cc(-c2ccc(OC)cc2)c(=O)c2ccccc21` registered an inhibition at 10 µM with BV-2 [1] of 14.9%. The molecule further returned a 50% inhibitory concentration (IC50) in the data set on BV-2 [4] of 25.8 µM.

Take `CCn1cc(-c2ccc(OC)cc2)c(=O)c2c(OC)cc(OC)cc21`: the inhibition at 10 µM in the data set on BV-2 [1] was 27.3%. The IC50 in the data set on BV-2 [4] worked out at 17.6 µM.

Consider `O=c1c(-c2ccc(O)cc2)c[nH]c2cc(O)cc(O)c12`, for which, in the data set on BV-2 [1], at 10 µM the inhibition was 45%. The molecule also had an IC50 in the data set on BV-2 [4] of 10.9 µM.

As to `Cn1cc(-c2ccc(O)cc2)c(=O)c2c(O)cc(O)cc21`, 10 µM produced 39.3% inhibition with BV-2 [1]. Further, in the data set with BV-2 [4], the IC50 turned out to be 13.3 µM.

For the molecule `COc1ccc(-c2c[nH]c3cc(OC)cc(OC)c3c2=O)cc1`, the inhibition at 10 µM with BV-2 [1] amounted to 23.2%. In addition, in the data set on BV-2 [4], the IC50 amounted to 20.5 µM.

In the case of `COc1ccc(-c2c[nH]c3ccccc3c2=O)cc1`, the result in the data set with BV-2 [1] was inactive. Also, the Activity result in data set [2] is “Toxic”.

With `O=c1c(-c2ccc(O)cc2)c[nH]c2ccccc12`, the inhibition at 10 µM in the data set on BV-2 [1] was 29.5%. The molecule also had an IC50 in the data set on BV-2 [4] of 15.6 µM.

The molecule `Cn1cc(-c2ccc(O)cc2)c(=O)c2ccccc21` displayed an inhibition at 10 µM in the data set with BV-2 [1] of 47.4%. The molecule further came in with an IC50 with BV-2 [4] of 9.91 µM.

In the data set on BV-2 [1], `COc1ccc(-c2cn(C)c3ccccc3c2=O)cc1` had an inhibition at 10 µM of 31.9%. This molecule also had a half-maximal inhibitory concentration (IC50) with BV-2 [4] of 18.8 µM.

In the case of `CCn1cc(-c2ccc(O)cc2)c(=O)c2ccccc21`, 10 µM produced 27% inhibition with BV-2 [1]. Further, the IC50 in the data set with BV-2 [4] came out at 18.5 µM.

For the origin of these results see ChEMBL document CHEMBL1154995, “Synthesis of azaisoflavones and their inhibitory activities of NO production in activated microglia” (Bioorg Med Chem Lett, 2008).
